What was measured:
[1] = biological target: T1, Voltage-dependent L-type calcium channel subunit alpha-1C (Oryctolagus cuniculus, UniProt P15381); assay: Selectivity index was measured as the IC50 needed to depress the heart beat divided by IC50 needed to block [Ca2+] contractions in rabbit aortic strips; assay type: functional, tissue-based, Aorta
Oryctolagus cuniculus [2] = species on record: Oryctolagus cuniculus; assay: Blockade of calcium-evoked contractions evaluated in depolarized rabbit aortic strips; assay type: functional; settings: Aorta
How it was run: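 Male New Zealand rabbit thoracic aorta, helicoidal strips, 2.5 g preload, Krebs–bicarbonate, 37 °C, 95% O2/5% CO2, pH 7.4. After 1 h equilibration, depolarized with 35 mM K+; 1.5 mM Ca2+ added 10 min later, repeated until reproducible. Compound at increasing concentrations from 20 min before and during Ca2+ addition; responses normalized to initial tension; IC50 by Finney method.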

Oryctolagus cuniculus [3] = species on record: Oryctolagus cuniculus; assay: Recovery of the initial contraction of rabbit aortic strips, blocked at 10e-7 M concentration.; settings: Aorta
Oryctolagus cuniculus [4] = species on record: Oryctolagus cuniculus; assay: Relative potency evaluated (relative potency = IC50 of compound / IC50 of nifedipine) in rabbit; assay type: functional
Oryctolagus cuniculus [5] = species on record: Oryctolagus cuniculus; assay: Inhibition of electrically stimulated rabbit left atria contraction.; assay type: functional
How it was run: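 Rabbit left atria electrically driven (1 Hz, 10 ms, twice threshold voltage), equilibrated 1–1.5 h. Compounds added cumulatively (10^-10–10^-6 M), diluted from DMSO stocks into Krebs–Henseleit, final DMSO <0.1%. Isometric force recorded; IC50 from contractile force relative to initial control values, with 95% confidence limits.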

Oryctolagus cuniculus [6] = species on record: Oryctolagus cuniculus; assay: Relative potency was evaluated. (relative potency = IC50 of compound / IC50 of nifedipine); assay type: functional
[7] = biological target: T1, Voltage-dependent L-type calcium channel subunit alpha-1C; assay: Blockade of calcium-evoked contractions in depolarized aortic strips; assay type: functional, tissue-based, Aorta

T1 sequence (P15381 whole entry): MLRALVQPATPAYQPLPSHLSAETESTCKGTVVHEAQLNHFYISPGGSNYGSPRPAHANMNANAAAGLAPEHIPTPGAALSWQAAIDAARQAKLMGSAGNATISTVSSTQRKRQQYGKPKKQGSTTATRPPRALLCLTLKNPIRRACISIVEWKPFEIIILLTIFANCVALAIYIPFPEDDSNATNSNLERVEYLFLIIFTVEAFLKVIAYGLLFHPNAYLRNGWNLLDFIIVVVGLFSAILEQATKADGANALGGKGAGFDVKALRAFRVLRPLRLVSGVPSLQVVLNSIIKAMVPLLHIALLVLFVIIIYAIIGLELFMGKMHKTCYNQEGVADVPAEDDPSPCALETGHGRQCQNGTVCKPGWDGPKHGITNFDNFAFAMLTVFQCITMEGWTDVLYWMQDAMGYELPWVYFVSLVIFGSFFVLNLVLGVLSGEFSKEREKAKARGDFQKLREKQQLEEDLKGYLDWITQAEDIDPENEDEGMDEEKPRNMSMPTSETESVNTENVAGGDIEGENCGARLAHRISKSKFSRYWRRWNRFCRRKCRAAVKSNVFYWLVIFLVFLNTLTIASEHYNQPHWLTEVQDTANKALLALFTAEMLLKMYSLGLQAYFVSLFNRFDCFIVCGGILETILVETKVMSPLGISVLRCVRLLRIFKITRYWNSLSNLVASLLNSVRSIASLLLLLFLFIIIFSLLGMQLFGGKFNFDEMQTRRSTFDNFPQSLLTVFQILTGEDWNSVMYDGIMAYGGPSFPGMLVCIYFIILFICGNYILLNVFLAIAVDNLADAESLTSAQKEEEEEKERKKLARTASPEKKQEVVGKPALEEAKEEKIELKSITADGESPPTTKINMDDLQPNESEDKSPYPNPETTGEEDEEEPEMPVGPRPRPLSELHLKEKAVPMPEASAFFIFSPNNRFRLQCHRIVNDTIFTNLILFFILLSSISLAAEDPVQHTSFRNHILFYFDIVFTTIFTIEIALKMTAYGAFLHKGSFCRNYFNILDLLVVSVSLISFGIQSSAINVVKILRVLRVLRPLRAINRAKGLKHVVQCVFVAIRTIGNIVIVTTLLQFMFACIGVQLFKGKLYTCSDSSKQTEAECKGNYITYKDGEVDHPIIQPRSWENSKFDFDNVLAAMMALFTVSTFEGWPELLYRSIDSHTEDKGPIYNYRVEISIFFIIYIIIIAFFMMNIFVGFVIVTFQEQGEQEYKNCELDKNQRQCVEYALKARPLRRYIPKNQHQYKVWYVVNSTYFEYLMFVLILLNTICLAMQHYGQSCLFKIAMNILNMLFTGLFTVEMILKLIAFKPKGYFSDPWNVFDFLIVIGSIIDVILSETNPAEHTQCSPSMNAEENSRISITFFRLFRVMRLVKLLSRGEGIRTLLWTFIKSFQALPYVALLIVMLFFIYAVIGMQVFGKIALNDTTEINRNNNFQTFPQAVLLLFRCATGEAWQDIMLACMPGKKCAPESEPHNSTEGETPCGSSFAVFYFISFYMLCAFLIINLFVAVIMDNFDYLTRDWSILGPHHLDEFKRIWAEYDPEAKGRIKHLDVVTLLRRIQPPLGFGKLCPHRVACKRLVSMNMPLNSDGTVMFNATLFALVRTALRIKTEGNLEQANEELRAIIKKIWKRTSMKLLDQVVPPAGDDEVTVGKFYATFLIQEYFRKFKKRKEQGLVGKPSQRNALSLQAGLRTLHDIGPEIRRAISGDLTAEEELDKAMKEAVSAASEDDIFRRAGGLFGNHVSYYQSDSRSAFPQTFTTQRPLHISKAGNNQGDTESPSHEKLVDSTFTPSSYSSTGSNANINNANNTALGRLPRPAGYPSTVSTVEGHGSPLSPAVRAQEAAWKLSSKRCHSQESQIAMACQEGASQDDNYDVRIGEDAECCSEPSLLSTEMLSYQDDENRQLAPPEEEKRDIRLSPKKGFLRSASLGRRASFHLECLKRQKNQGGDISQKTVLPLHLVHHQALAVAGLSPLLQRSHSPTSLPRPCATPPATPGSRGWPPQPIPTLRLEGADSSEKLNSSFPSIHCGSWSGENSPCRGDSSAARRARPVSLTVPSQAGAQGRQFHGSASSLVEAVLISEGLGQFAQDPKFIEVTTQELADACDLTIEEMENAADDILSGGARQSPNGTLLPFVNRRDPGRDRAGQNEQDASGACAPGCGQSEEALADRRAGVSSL

| Structure (SMILES) | IC50 (Oryctolagus cuniculus [2]) [nM] | Relative potency (Oryctolagus cuniculus [4]) | other results |
| --- | --- | --- | --- |
| CO/C(O)=C1\C(C)=NC(C)=C(C(=O)OCCCN2C(=O)c3ccccc3S2(=O)=O)C1c1ccccc1[N+](=O)[O-] (centres undefined) | 1.5 | 1.9 | Selectivity index [1]: 80; Recovery (Oryctolagus cuniculus [3]): 18.8%; IC50 (Oryctolagus cuniculus [5]): 120 nM |
| CC1=NC(C)=C(C(=O)OCCCN2C(=O)c3ccccc3S2(=O)=O)C(c2ccccc2Cl)/C1=C(\O)OCC1CCCCO1 (centres undefined) | 7 | 0.4 | – |
| CCO/C(O)=C1\C(C)=NC(C)=C(C(=O)OCCN2C(=O)c3ccccc3S2(=O)=O)C1c1ccccc1Cl (centres undefined) | 10 | 0.3 | – |
| CC1=NC(C)=C(C(=O)OCN2C(=O)c3ccccc3S2(=O)=O)C(c2cccc([N+](=O)[O-])c2)/C1=C(\O)OCC1CCCCO1 (centres undefined) | – | – | Relative potency (Oryctolagus cuniculus [6]): 0.2; IC50 [7]: 13.3 nM |
| CO/C(O)=C1\C(C)=NC(C)=C(C(=O)OCCCN2C(=O)c3ccccc3S2(=O)=O)C1c1ccccc1Cl (centres undefined) | 1.8 | 1.6 | Selectivity index [1]: 77; Recovery (Oryctolagus cuniculus [3]): 6.05%; IC50 (Oryctolagus cuniculus [5]): 140 nM |
| CO/C(O)=C1\C(C)=NC(C)=C(C(=O)OCCN2C(=O)c3ccccc3S2(=O)=O)C1c1cccc([N+](=O)[O-])c1 (centres undefined) | 39.8 | 0.1 | – |
| CC1=NC(C)=C(C(=O)OCCCN2C(=O)c3ccccc3S2(=O)=O)C(c2ccccc2C(F)(F)F)/C1=C(\O)OC(C)C (centres undefined) | 2.7 | 1.1 | – |
| COCCO/C(O)=C1\C(C)=NC(C)=C(C(=O)OCCCN2C(=O)c3ccccc3S2(=O)=O)C1c1ccccc1Cl (centres undefined) | 2.9 | 1 | – |
| CO/C(O)=C1\C(C)=NC(C)=C(C(=O)OCN2C(=O)c3ccccc3S2(=O)=O)C1c1ccccc1[N+](=O)[O-] (centres undefined) | – | – | Relative potency (Oryctolagus cuniculus [6]): 0.1; IC50 [7]: 30.9 nM |
| CC1=NC(C)=C(C(=O)OCCCN2C(=O)c3ccccc3S2(=O)=O)C(c2ccccc2Cl)/C1=C(\O)OC(C)C (centres undefined) | 1.3 | 2.2 | Selectivity index [1]: 37; IC50 (Oryctolagus cuniculus [5]): 48 nM |
| CO/C(O)=C1\C(C)=NC(C)=C(C(=O)OCN2C(=O)c3ccccc3S2(=O)=O)C1c1cccc([N+](=O)[O-])c1 (centres undefined) | – | – | Relative potency (Oryctolagus cuniculus [6]): 0.2; IC50 [7]: 15.1 nM |
| CC1=NC(C)=C(C(=O)OCCN2C(=O)c3ccccc3S2(=O)=O)C(c2cccc(Cl)c2Cl)/C1=C(\O)OCC1CCCO1 (centres undefined) | 2.1 | 1.4 | – |
| COCCO/C(O)=C1\C(C)=NC(C)=C(C(=O)OCCN2C(=O)c3ccccc3S2(=O)=O)C1c1ccccc1Cl (centres undefined) | 22.9 | 0.1 | Recovery (Oryctolagus cuniculus [3]): 0.5% |
| COCCO/C(O)=C1\C(C)=NC(C)=C(C(=O)OCCCN2C(=O)c3ccccc3S2(=O)=O)C1c1cccc([N+](=O)[O-])c1 (centres undefined) | 6.8 | 0.4 | – |
| CC1=NC(C)=C(C(=O)OCCCN2C(=O)c3ccccc3S2(=O)=O)C(c2ccccc2[N+](=O)[O-])/C1=C(\O)OCC1CCCCO1 (centres undefined) | 11.5 | 0.3 | – |
| CO/C(O)=C1\C(C)=NC(C)=C(C(=O)OCCN2C(=O)c3ccccc3S2(=O)=O)C1c1cccc(Cl)c1Cl (centres undefined) | 17.3 | 0.2 | – |
| CC1=NC(C)=C(C(=O)OCN2C(=O)c3ccccc3S2(=O)=O)C(c2ccccc2[N+](=O)[O-])/C1=C(\O)OCC1CCCCO1 (centres undefined) | – | – | Relative potency (Oryctolagus cuniculus [6]): 0.1; IC50 [7]: 25.1 nM |
| CC1=NC(C)=C(C(=O)OCCCN2C(=O)c3ccccc3S2(=O)=O)C(c2ccccc2Cl)/C1=C(\O)OCC1CCCO1 (centres undefined) | 7.1 | 0.4 | – |
| CCCO/C(O)=C1\C(C)=NC(C)=C(C(=O)OCN2C(=O)c3ccccc3S2(=O)=O)C1c1cccc([N+](=O)[O-])c1 (centres undefined) | – | – | Relative potency (Oryctolagus cuniculus [6]): <0.1; IC50 [7]: 64.5 nM |
| CC1=NC(C)=C(C(=O)OCCN2C(=O)c3ccccc3S2(=O)=O)C(c2ccccc2Cl)/C1=C(\O)OCC1CCCO1 (centres undefined) | 3.5 | 0.8 | – |
| CCO/C(O)=C1\C(C)=NC(C)=C(C(=O)OCCCN2C(=O)c3ccccc3S2(=O)=O)C1c1ccccc1Cl (centres undefined) | 3.9 | 0.7 | – |
| CCO/C(O)=C1\C(C)=NC(C)=C(C(=O)OCCCN2C(=O)c3ccccc3S2(=O)=O)C1c1ccccc1[N+](=O)[O-] (centres undefined) | 2.6 | 1.1 | – |
| CO/C(O)=C1\C(C)=NC(C)=C(C(=O)OCN2C(=O)c3ccccc3S2(=O)=O)C1c1cccc(Cl)c1Cl (centres undefined) | – | – | Relative potency (Oryctolagus cuniculus [6]): 0.6; IC50 [7]: 5.1 nM |
| CC1=NC(C)=C(C(=O)OCN2C(=O)c3ccccc3S2(=O)=O)C(c2ccccc2[N+](=O)[O-])/C1=C(\O)OC(C)C (centres undefined) | – | – | Relative potency (Oryctolagus cuniculus [6]): 2.1; IC50 [7]: 1.4 nM |
| CC1=NC(C)=C(C(=O)OCCCN2C(=O)c3ccccc3S2(=O)=O)C(c2cccc(Cl)c2Cl)/C1=C(\O)OC(C)(C)C (centres undefined) | 3.1 | 0.2 | – |

— ChEMBL document CHEMBL1126270, “Synthesis of 3-[(2,3-dihydro-1,1,3-trioxo-1,2-benzisothiazol-2-yl)alkyl] 1,4-dihydropyridine-3,5-dicarboxylate derivatives as calcium channel modulators” (J Med Chem, 1992)
